High-throughput results from PubChem.
M1 agonist: agonists of M1 muscarinic receptor; CHO-M1 cells, Fluo-4 calcium fluorescence, agonist mode; hits give high values; 64,000 compounds, 3% hits; AID 626; B-score at 10 µM;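 active means fluorescence rise, raw or as B-score row- and column-corrected plate score, outside the 99.7% band of its plate's samples, either direction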
Ecoli tolC: E. coli tolC mutant growth inhibition. E. coli BW25113 tolC mutant growth, OD615. growth inhibition, % at 10 µM (by protocol). 65,000 compounds, 2.2% hits. AID 573;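 active means growth inhibition at or above a cutoff equal to the mean over every tested compound plus 3 SD, cut at about 60% in these data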;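 further: growth measured after 20 h incubation at 37 °C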
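Doses: one dose of 10 µM final / Material: E. coli BW25113 ΔtolC::kan, tolC deletion mutant strain / Buffer or medium: LB with kanamycin 50 µg/mL / Evaluation: percent growth inhibition / Detection: optical density read at 615 nm / Incubation: 37 °C, 20 h exposure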
E coli WT exp: E. coli BW25113 growth inhibition, expanded screen; OD600 absorbance; AID 710; 98,000 compounds, 0.15% hits; growth inhibition, % at 100 µM;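 active means growth inhibition above about 50% at one test dose, limit read from the data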;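 further: growth measured after 20 h incubation at 37 °C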
AP ELISA ortho: orthogonal test for alternative complement pathway inhibitors. Human serum alternative complement pathway, LPS-coated ELISA, C3 deposition; tested in compound mixtures. inhibition, % at 5 µM. 62,000 compounds, 0.08% hits;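 active means inhibition above 30% in each of the two pooled mixtures holding the compound, so the lower value exceeds 30%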;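 further: 0% = serum in Mg-EGTA without compound and 100% = EDTA serum blank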
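Test system – human serum alternative complement pathway, C3 deposition on LPS-coated wells · Buffer or medium – diluted human serum in Mg2+-EGTA GVB++ · Compound dosing – 5 µM each compound, pools of ten, 50 µM per pool · Schedule – 1 h serum-compound exposure at 37 °C · Measured by – Anti-C3 ELISA, OD 450 nm · Read-out basis – percent inhibition of C3 deposition onto LPS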
WNV NS2B-NS3 inh: blocks West Nile virus NS2B-NS3 protease activity | P06935 | WNV NS2B-NS3 protease, fluorogenic substrate Ex360/Em465; hits give low values | z-score (no concentration beside the values) | 65,000 compounds, 0.18% hits | AID 577; in the data active means z-score below about -3
Target sequence (P06935 1371-1501 limits assumed): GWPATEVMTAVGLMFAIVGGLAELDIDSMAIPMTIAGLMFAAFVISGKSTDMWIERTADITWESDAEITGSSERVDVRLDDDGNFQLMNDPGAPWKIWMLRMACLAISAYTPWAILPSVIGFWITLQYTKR
Target sequence (P06935 1502-1679 limits assumed): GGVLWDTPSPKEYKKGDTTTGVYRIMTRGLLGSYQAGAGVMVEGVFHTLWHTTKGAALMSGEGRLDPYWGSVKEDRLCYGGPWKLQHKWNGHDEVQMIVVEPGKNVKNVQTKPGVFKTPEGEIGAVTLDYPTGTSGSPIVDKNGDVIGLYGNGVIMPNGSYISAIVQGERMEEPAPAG
M1 antagonist: antagonists of rat M1 muscarinic receptor. B-score at 10 µM. CHO-M1 cells, Fluo-4 calcium, ACh EC80 antagonist mode; hits give low values. 64,000 compounds, 3.4% hits. P08482;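 active means calcium fluorescence response, raw or row-and-column corrected B-score, differing from the plate sample mean either way at a set confidence level, mostly lower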
Starred values were filed as active, the others as inactive; . = not tested or not shown. Only some compounds are listed: those with a hit (about 5.2% of all), similar ones and a draw of the others.

SMILES	M1 agonist	Ecoli tolC	E coli WT exp	AP ELISA ortho	WNV NS2B-NS3 inh	M1 antagonist
CC(C)N=c1cc2n(-c3ccc(Cl)cc3)c3ccccc3nc-2cc1Nc1ccc(Cl)cc1	-0.75	6	.	-11	1.2	0.71
c1ccc(-c2nc(NCC3CCCO3)c3ccccc3n2)nc1 (stereo not given)	0.36	-4	19	.	-0.07	0.12
CC1=C(C(=O)OC2CCCCCCC2)C(c2cccc(O)c2)NC(=O)N1 (stereo not given)	0.06	65*	14	-5	2.2	-0.48
c1ccc(-c2csc(N3CCN(c4ccccn4)CC3)n2)cc1	0.099	88*	-16	-21	1.6	0.019
CC1CCCCN1C(=O)CSc1nnc(-c2ccc(Cl)s2)o1 (stereo not given)	.	14	-4	24	-1.2	.
c1cncc(-c2nnc(SCc3cccc4ccccc34)o2)c1	-1.4	31	-7	22	0.56	-0.64
Cc1cc(C)c2nc(C(F)(F)F)nc(NCCCN3CCOCC3)c2c1	.	.	5	.	.	.
O=C(CCCOc1ccc(Cl)cc1Cl)N1CCN(c2ccccn2)CC1	1.1	73*	-11	-1	0.34	-0.36
N#CCSc1n[nH]c2nc3c(c(=O)n12)C1(CCCC1)Cc1ccccc1-3	-0.17	98*	7	16	-0.6	0.65
S=C(Nc1ccccc1)Nc1cc(Cl)ccc1Oc1ccccc1	.	.	-3	.	.	.
COc1ccc(C2CC(C(F)(F)F)n3ncc(C(=O)NCc4cccnc4)c3N2)cc1OC (stereo not given)	0.14	-4	-11	2	0.86	-0.17
Cn1c(N2CCC(C(N)=O)CC2)nc2c1c(=O)n(Cc1ccc(Br)cc1)c(=O)n2C	-0.99	12	.	0	0.87	-0.22
Cc1cc(C)n(CCc2nc3c4ccccc4n(CC(=O)Nc4ccc(Cl)cc4F)c(=O)n3n2)n1	-1.2	2	.	-2	-0.65	0.31
Cc1ccccc1C(=O)NNC(=S)NC(=O)COc1ccccc1	.	.	32	.	.	.
CCOC(=O)N1CCN(C(=O)c2ccc3c(c2)sc2nc(-c4ccc(OC)cc4)cn23)CC1	.	0	-4	10	-0.43	.
CCC1CCCCN1S(=O)(=O)c1ccc(C(=O)Nc2nnc(-c3cccs3)o2)cc1 (stereo not given)	-1.4	99*	8	-4	-0.43	0.15
CCn1c(SCC(=O)N2CCCc3ccccc32)nc2c(c1=O)SC(C)C2 (stereo not given)	0.44	15	.	4	-0.31	3.3*
CCOCCCNC(=O)C(NC(=O)c1cnccn1)c1ccc(C)cc1 (stereo not given)	.	.	4	.	.	.
Cc1nc2oc3c(NCc4ccccn4)ncnc3c2c2c1COC(C)(C)C2	-0.19	5	3	9	-0.91	-0.34
CCOc1cc(C(=O)Nc2ccc(S(=O)(=O)Nc3cc(C)on3)cc2)cc(OCC)c1OCC	-3.5*	13	8	7	-0.61	1.4
COC(=O)c1cc(OC)c(OC)cc1NC(=O)c1c(C)noc1C	-0.27	8	.	4	-0.38	-0.12
C/C(=N/NC(=O)c1ccoc1C)C12CC3CC(CC(C3)C1)C2	.	.	-7	.	.	.
C=C1c2cc(C)ccc2NC(=O)N1c1ccc(C)cc1	.	.	7	.	.	.
CCC(C(=O)Nc1ccccc1OC)n1c(C(=O)OC)cc2ccsc21 (stereo not given)	-0.22	71*	-21	16	0.54	0.12
O=C(CCc1nc(-c2ccccc2F)no1)Nc1ccc(Oc2ccccc2)cc1	-0.56	81*	0	7	0.78	-0.8
SMILES	M1 agonist	Ecoli tolC	E coli WT exp	AP ELISA ortho	WNV NS2B-NS3 inh	M1 antagonist
N#Cc1nc(COc2ccc(Cl)cc2)oc1NCc1ccc2c(c1)OCO2	-0.15	23	-7	-13	-1.7	-0.15
COc1cccc(-c2csc(N3CCN(C(=O)C4CCCCC4)CC3)n2)c1	3.9	69*	-28	2	0.79	-1.1
CC(C)Cn1c(=O)c(C(=O)Nc2ccccc2S(N)(=O)=O)c(O)c2ccccc21	1.3	100*	-3	-5	0.33	-0.88
COc1cccc(NC(=O)CSc2nc3c(c(-c4ccco4)c2C#N)CCCC3)c1	-2.6*	-12	-11	4	-0.08	0.26
CCOCCn1c(CN2CCCCC2C)nc2c1c(=O)n(C)c(=O)n2C (stereo not given)	-2.5	-8	.	17	-0.26	-3.2*
CCCSc1oc(-c2ccco2)nc1S(=O)(=O)c1ccccc1	0.018	84*	-8	3	-0.78	-1.3
Cc1cccc(Cn2c(=O)n(Cc3ccco3)c(=O)c3ccccc32)c1	0.75	91*	-17	-4	-0.56	-0.34
C/C(Cl)=C\Cn1c(NCCc2ccccc2)nc2c1c(=O)n(C)c(=O)n2C	1.1	-21	-8	6	0.87	0.13
Brc1cccc(-c2n[nH]c(-c3ccccc3)n2)c1	0.075	97*	-6	22	-1.6	-1
COc1cccc(N2CC(C(=O)Nc3ccc(C(=O)OC(C)C)cc3)CC2=O)c1 (stereo not given)	.	62*	-8	-1	0.37	.
c1cc2c3c(cccc3c1)C(N1CCCCCC1)=N2	.	.	4	.	.	.
CCCCN(CCCNC(=O)CN1C(=O)COc2ccccc21)c1ccccc1	-0.24	61*	1	6	0.04	-0.21
Cc1ccc(-n2c(=O)[nH]cc(C(=O)Nc3ccc4c(c3)OCCO4)c2=O)cc1C	-1.8	67*	-6	.	1.3	0.0063
CCOC(=O)c1sc2nc(CC(=O)OC)nc(N3CCN(c4ccccn4)CC3)c2c1C	5	66*	-23	-2	1.2	-0.79
CCOC(=O)c1cc2c(=O)n3cccc(C)c3nc2n(Cc2cccnc2)c1=N	0.92	7	.	.	-0.39	-0.27
Cc1ccc(C2CC(C(F)(F)F)n3nc(C(=O)NCC4CCCO4)cc3N2)cc1 (stereo not given)	0.44	36	1	2	0.16	-1
CC(CN1CCN(C)CC1)OC(=O)c1ccccc1 (stereo not given)	.	.	4	.	.	.
COc1ccc2c(c1)sc1nc(-c3ccccc3)cn12	0.011	99*	-11	4	0.74	-0.69
C=CCn1cc(C(=O)NCc2ccco2)c(=O)c2cc(S(=O)(=O)N3CCCCCC3)ccc21	-0.11	68*	-22	4	-0.11	-0.49
COc1ccccc1CN(Cc1ccco1)S(=O)(=O)c1ccc(-n2cnnn2)c(OC)c1	.	29	-18	13	-0.3	.
O=C(Nc1ccc(Cl)c(Cl)c1)N(CCCN1CCOCC1)Cc1cccs1	.	.	5	.	.	.
CCCN(CCC)C(=S)NC(=O)c1ccc(-c2ccccc2)cc1	.	.	8	.	.	.
CCN(CC)c1ccc2cc(-c3nnc(-c4ccncc4)o3)c(=O)oc2c1	401*	7	-7	.	-0.04	-15*
CCOC(=O)c1cc(C)n(S(=O)(=O)c2ccc(C)cc2)c1C	0.66	66*	13	8	1.1	-0.029
O=C(NCCCN1CCCC1=O)c1ccccc1NS(=O)(=O)c1ccc(Br)cc1	.	.	2	.	.	.
CCOc1ccc(-c2n[nH]c(C)c2Oc2ccc(OC)cc2)c(O)c1	-0.005	95*	9	-6	-0.11	-0.68
CCCCCOc1ccccc1C(=O)NCCC(=O)O	.	.	1	.	.	.
